Assay results reported in ChEMBL document CHEMBL1147849, “Synthesis and recognition of novel isonucleoside triphosphates by DNA polymerases” (Bioorg Med Chem, 2007).
Active and inactive are the calls of the source. No cut-off for these calls is given here.

What was measured:
Thermus aquaticus = assay: Inhibition of Thermus acquaticus DNA polymerase-mediated DNA synthesis assessed as DNA chain termination
Summary of the method: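 Taq polymerase primer extension: 25-mer template (A, T, G or C at the first target site) and 5′-FITC 17-mer primer, 20 pmol each. Buffer was 50 mM KCl, 10 mM Tris–HCl pH 9.0, 1.5 mM MgCl₂, 0.1% Triton X-100. Triphosphate or dNTPs 1 nmol each, 2 U enzyme, 50 °C for 1.5 h. Read-out by denaturing polyacrylamide gel electrophoresis.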

[1] = Inhibition of 9 Nm DNA polymerase-mediated DNA synthesis assessed as DNA chain termination
Summary of the method: (§1)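 25-mer template (four variants, each with A, T, G or C at the first target site) annealed to a 5′-FITC 17-mer primer, 20 pmol each. Annealing was done by cooling quickly from 90 to 0 °C in buffer: 10 mM KCl, 10 mM (NH₄)₂SO₄, 20 mM Tris–HCl pH 8.8, 2 mM MgSO₄, 0.1% Triton X-100. Reactions held triphosphate or dNTPs (1 nmol each) and 2 U polymerase, 50 °C, 1.5 h. Products were resolved by denaturing PAGE.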

[2] = Inhibition of Deep Vent(exo-) DNA polymerase-mediated DNA synthesis assessed as DNA chain termination; summary of the method: as §1
[3] = Inhibition of Vent(exo-) DNA polymerase-mediated DNA synthesis assessed as DNA chain termination; summary of the method: as §1
[4] = Inhibition of Therminator DNA polymerase-mediated DNA synthesis assessed as DNA chain termination; summary of the method: as §1
[5] = Activity of 9 Nm DNA polymerase enzyme
Summary of the method: (§2)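 Kinetics with 9°N DNA polymerase at 0.01 U/µL in the supplier's buffer. Primer was annealed to template 2 (T at the target site), 2 µM primer–template complex, with varying concentrations of dATP or the isonucleoside triphosphate.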

[6] = Ratio of Vmax to Km for 9 Nm DNA polymerase; summary of the method: as §2

SMILES	Activity (Thermus aquaticus)	Activity [1]	other results
Nc1ccn([C@H]2CO[C@@H](CCOP(=O)(O)OP(=O)(O)OP(=O)(O)O)[C@@H]2O)c(=O)n1	Active	Active	
C=CCOC[C@@H]1O[C@@H](COP(=O)(O)OP(=O)(O)OP(=O)(O)O)[C@H](O)[C@H]1n1cc(C)c(=O)[nH]c1=O	Active	Active	
Nc1ncnc2c1ncn2[C@@H]1CO[C@H](COP(=O)(O)OP(=O)(O)OP(=O)(O)O)[C@H]1O	Active	inactive	Activity [2]: Active; Activity [3]: inactive; Activity [4]: inactive
Nc1ncnc2c1ncn2[C@H]1C[C@H](O)[C@@H](COP(=O)(O)OP(=O)(O)OP(=O)(O)O)O1			Km [5]: 0.78 µM; Vmax [5]: 6.73 %/min; Vmax/Km [6]: 8.63e+06 M⁻¹

More lines, main results first:

Activity (Thermus aquaticus)	Activity [1]	SMILES	other results
Active	Active	Nc1nc2c(ncn2[C@H]2CO[C@@H](CCOP(=O)(O)OP(=O)(O)OP(=O)(O)O)[C@@H]2O)c(=O)[nH]1	
Active	Active	Cc1cn([C@H]2CO[C@@H](CCOP(=O)(O)OP(=O)(O)OP(=O)(O)O)[C@@H]2O)c(=O)[nH]c1=O	
